# Measured values taken from ChEMBL document CHEMBL5653631, “A Potent and Selective ULK1 Inhibitor Suppresses Autophagy and Sensitizes Cancer Cells to Nutrient Stress” (iScience, 2018).
# How the values were obtained:
# [1] = target: T1, Serine/threonine-protein kinase Chk1 (Homo sapiens) (UniProt O14757); test: Inhibition of human recombinant CHK1 at 500 nM related to control ULK1
# T1 sequence (whole entry): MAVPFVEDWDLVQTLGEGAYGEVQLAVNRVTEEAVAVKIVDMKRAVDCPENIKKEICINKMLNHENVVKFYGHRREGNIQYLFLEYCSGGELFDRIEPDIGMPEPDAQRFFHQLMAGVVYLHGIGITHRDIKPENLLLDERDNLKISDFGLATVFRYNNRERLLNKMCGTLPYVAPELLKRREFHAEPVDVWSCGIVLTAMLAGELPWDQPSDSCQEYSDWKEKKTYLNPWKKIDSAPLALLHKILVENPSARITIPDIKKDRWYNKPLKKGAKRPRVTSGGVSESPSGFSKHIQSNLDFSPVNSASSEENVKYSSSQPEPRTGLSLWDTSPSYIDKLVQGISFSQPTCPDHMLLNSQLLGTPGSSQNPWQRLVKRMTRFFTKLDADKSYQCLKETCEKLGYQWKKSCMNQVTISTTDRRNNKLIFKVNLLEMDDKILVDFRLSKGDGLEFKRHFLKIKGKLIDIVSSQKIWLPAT
# [2] = target: Ribosomal protein S6 kinase alpha-2 (Homo sapiens) (UniProt Q15349); test: Inhibition of human recombinant RSK3 at 500 nM in presence of ATP by radiometric assay relative to control
# Ribosomal protein S6 kinase alpha-2 (Homo sapiens), sequence (Q15349 whole entry): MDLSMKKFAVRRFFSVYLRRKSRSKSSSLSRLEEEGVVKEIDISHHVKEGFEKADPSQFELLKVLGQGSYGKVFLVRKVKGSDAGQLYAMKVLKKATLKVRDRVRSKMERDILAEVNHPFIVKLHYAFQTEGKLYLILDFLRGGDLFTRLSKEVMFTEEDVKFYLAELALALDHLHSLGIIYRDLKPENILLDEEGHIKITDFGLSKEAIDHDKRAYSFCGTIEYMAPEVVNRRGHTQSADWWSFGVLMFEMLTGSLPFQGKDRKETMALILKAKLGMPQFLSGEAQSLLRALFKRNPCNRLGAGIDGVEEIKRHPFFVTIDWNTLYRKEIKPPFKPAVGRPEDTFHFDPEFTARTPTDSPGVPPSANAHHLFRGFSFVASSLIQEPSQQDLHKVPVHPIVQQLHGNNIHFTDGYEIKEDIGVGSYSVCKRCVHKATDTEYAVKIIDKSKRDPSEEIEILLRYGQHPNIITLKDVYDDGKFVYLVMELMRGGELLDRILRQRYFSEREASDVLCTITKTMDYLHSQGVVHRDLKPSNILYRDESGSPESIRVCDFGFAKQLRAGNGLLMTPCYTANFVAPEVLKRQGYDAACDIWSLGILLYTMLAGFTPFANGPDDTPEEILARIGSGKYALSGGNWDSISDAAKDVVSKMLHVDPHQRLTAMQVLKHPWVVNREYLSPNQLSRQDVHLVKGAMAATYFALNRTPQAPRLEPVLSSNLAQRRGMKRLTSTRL
# [3] = target: T2, NUAK family SNF1-like kinase 1 (Homo sapiens) (UniProt O60285); test: Inhibition of human recombinant NuaK1 at 15 nM related to control ULK1
# T2 sequence (whole entry): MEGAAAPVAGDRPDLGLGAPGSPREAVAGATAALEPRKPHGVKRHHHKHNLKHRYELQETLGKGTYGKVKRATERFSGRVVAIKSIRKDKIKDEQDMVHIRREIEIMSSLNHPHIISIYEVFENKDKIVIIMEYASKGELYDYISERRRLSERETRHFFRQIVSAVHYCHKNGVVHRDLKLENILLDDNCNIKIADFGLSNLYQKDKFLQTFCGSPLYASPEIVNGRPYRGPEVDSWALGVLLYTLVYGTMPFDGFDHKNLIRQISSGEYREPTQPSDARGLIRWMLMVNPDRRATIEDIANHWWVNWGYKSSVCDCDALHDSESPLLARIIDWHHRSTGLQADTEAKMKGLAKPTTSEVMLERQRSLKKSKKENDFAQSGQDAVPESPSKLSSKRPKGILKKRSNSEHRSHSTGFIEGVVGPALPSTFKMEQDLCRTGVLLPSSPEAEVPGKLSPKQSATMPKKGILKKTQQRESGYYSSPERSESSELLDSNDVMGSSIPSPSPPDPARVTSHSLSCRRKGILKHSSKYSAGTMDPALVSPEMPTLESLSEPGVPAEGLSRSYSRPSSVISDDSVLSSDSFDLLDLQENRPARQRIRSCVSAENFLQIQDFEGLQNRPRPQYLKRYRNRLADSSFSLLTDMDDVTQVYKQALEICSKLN
# [4] = target: T3, Phosphorylase b kinase gamma catalytic chain, liver/testis isoform (Homo sapiens) (UniProt P15735); test: Inhibition of human recombinant PHKg2 at 15 nM in presence of ATP by radiometric assay relative to control
# T3 sequence (whole entry): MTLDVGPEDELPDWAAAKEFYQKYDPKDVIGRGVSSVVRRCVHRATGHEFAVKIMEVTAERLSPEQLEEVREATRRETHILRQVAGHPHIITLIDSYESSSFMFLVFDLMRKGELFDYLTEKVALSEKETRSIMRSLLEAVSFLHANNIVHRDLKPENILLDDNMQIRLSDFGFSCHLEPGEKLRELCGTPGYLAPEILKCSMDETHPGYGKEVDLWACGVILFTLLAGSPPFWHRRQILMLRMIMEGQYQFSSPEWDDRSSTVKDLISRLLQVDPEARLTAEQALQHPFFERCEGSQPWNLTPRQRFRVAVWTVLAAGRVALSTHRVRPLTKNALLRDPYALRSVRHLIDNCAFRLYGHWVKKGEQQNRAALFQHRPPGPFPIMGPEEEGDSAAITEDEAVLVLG
# [5] = target: LIM domain kinase 1 (Homo sapiens) (UniProt P53667); test: Inhibition of human recombinant LIMK1 at 40 nM in presence of ATP by radiometric assay relative to control
# LIM domain kinase 1 (Homo sapiens), sequence (P53667 whole entry, looked up, the tested form may be a part): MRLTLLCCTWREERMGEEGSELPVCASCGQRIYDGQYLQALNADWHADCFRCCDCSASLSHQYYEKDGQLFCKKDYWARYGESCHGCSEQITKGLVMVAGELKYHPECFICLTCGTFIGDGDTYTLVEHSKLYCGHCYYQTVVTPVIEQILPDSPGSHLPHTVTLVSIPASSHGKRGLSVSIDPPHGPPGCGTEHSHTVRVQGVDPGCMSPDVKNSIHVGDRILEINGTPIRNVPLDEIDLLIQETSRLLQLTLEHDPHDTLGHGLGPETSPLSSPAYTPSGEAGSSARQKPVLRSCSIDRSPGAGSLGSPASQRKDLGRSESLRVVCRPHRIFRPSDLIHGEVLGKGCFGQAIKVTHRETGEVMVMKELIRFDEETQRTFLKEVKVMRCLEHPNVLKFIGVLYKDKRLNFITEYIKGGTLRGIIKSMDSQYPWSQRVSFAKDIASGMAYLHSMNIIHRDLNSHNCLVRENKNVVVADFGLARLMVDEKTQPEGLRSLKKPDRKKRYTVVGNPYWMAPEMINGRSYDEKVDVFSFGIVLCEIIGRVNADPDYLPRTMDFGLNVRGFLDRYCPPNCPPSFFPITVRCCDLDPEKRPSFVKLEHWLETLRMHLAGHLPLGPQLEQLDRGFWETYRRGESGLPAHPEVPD
# [6] = target: Activated CDC42 kinase 1 (Homo sapiens) (UniProt Q07912); test: Inhibition of human recombinant ACK at 40 nM in presence of ATP by radiometric assay relative to control
# Activated CDC42 kinase 1 (Homo sapiens), sequence (Q07912 whole entry, looked up): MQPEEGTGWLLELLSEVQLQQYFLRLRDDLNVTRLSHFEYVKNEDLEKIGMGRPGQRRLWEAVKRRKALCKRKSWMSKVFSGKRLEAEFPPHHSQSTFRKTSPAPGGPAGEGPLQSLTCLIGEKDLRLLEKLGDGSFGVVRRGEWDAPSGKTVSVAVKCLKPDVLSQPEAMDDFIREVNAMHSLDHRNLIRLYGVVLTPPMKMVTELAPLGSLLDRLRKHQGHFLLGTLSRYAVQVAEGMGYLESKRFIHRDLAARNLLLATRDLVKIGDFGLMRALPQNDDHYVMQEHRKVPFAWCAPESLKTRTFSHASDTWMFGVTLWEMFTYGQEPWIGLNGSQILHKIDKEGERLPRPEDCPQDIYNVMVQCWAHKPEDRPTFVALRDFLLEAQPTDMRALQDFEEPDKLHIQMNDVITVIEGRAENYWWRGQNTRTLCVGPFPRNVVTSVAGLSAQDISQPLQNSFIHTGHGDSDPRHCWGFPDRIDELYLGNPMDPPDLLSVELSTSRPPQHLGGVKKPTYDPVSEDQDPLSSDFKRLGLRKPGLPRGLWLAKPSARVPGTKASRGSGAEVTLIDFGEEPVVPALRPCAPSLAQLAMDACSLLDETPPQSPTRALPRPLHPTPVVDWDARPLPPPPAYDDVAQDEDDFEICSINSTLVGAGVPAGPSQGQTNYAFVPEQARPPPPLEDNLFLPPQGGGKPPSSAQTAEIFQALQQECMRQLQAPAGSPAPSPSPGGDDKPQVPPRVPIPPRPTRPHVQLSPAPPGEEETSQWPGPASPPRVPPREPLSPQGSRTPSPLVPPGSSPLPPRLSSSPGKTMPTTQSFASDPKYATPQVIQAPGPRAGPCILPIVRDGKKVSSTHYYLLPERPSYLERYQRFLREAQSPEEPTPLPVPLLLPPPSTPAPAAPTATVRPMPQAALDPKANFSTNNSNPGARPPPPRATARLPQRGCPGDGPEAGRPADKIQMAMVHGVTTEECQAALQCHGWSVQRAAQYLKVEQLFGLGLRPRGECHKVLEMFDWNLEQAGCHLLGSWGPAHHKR
# Procedure, shortened: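 Panel of 327 recombinant human kinases in radiometric activity assays, each screened in duplicate at a single inhibitor concentration; percent activity remaining relative to vehicle control, percent inhibition taken as 100 minus activity remaining.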
# [7] = target: Insulin-like growth factor 1 receptor (Homo sapiens) (UniProt P08069); test: Inhibition of human recombinant IGF1R at 40 nM related to control ULK1
# Insulin-like growth factor 1 receptor (Homo sapiens), sequence (P08069 31-736 limits assumed): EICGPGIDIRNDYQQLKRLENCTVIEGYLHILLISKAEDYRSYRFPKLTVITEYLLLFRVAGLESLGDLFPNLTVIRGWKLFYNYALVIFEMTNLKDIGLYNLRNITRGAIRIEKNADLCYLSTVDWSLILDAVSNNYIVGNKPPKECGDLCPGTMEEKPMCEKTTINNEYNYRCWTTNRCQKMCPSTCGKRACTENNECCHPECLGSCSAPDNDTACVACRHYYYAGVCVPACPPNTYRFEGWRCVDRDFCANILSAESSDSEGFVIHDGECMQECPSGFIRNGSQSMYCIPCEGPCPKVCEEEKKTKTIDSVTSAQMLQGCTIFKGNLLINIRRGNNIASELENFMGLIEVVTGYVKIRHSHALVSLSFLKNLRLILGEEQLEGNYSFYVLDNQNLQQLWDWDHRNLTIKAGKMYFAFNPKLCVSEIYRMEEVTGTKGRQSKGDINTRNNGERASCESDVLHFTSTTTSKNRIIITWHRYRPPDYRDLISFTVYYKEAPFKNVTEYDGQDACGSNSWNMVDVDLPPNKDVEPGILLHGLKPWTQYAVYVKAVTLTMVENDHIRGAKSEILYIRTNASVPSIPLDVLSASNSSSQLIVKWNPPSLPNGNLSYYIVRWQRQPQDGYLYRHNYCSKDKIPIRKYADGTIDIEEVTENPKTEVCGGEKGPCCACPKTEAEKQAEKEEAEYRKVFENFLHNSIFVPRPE
# Insulin-like growth factor 1 receptor (Homo sapiens), sequence (P08069 741-1367 limits assumed): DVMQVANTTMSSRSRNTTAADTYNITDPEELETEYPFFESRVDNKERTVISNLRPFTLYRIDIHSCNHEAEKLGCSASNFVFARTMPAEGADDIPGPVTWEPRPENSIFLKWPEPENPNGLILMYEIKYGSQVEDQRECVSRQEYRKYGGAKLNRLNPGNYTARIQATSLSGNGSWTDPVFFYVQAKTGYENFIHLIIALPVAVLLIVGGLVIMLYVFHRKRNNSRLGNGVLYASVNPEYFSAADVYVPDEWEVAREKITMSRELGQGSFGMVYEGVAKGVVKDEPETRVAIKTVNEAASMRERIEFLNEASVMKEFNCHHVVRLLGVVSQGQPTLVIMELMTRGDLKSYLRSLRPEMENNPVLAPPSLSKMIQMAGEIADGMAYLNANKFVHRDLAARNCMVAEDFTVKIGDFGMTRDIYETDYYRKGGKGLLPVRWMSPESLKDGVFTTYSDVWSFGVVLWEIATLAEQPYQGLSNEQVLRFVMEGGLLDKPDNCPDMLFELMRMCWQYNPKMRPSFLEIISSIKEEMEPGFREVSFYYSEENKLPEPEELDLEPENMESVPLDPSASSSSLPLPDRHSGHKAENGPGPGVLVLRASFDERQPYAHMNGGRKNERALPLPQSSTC
# [8] = target: T4, Dual specificity protein kinase TTK (Homo sapiens) (UniProt P33981); test: Inhibition of human recombinant TTK at 40 nM related to control ULK1
# T4 sequence (whole entry): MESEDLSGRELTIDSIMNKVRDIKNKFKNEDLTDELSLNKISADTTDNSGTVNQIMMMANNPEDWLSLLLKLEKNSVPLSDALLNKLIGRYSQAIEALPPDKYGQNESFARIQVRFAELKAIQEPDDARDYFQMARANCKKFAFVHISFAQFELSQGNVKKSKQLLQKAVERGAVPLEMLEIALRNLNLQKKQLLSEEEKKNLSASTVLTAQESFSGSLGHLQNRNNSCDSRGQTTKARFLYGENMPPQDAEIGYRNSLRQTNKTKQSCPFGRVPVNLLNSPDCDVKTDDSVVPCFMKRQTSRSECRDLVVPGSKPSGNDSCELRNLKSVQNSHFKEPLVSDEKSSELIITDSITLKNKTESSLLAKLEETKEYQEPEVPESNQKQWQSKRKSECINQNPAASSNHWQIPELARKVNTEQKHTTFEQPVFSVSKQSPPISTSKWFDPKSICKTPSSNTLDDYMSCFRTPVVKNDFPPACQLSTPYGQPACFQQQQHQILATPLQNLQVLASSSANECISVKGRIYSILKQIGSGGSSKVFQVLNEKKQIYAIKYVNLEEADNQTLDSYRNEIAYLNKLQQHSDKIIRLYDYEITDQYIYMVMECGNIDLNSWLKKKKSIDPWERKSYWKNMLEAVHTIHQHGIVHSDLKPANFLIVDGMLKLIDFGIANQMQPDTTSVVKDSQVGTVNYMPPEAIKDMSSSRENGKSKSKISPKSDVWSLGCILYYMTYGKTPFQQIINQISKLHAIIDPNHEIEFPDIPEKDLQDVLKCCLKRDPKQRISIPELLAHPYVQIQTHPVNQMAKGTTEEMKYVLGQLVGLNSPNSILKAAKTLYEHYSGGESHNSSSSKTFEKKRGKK
# [9] = target: Glycogen synthase kinase-3 alpha (Homo sapiens) (UniProt P49840); test: Inhibition of human recombinant GSK3A at 40 nM related to control ULK1
# Glycogen synthase kinase-3 alpha (Homo sapiens), sequence (P49840 2-483 limits assumed): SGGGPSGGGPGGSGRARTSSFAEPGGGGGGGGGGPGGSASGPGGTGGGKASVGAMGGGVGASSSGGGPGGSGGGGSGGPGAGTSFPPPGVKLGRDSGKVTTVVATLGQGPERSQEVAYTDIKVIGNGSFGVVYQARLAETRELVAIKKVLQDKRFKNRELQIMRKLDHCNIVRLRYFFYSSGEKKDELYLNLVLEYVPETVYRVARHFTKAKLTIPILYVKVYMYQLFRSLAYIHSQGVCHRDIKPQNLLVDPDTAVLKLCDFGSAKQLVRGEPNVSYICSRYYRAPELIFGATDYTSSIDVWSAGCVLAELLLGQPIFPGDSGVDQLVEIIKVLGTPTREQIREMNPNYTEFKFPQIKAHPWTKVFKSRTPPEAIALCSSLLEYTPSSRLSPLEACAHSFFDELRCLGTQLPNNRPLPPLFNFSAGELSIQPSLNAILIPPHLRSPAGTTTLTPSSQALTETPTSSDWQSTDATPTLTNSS
structure (smiles),measurement,setting,value
CNC(=O)c1ccccc1Oc1nc(Nc2cc(OC)c(OC)c(OC)c2)ncc1Br,fold change (FC),[1],0.05
same,inhibition,[2],49%
CC(C)[C@H](NC(=O)c1cc(-c2cnn3cc(-c4ccc(OCCN5CCCCC5)cc4)cnc23)cs1)C(F)(F)F,fold change (FC),[3],0.31
same,inhibition,[4],9%
O=C(N[C@@H](C1CC1)C(F)(F)F)c1cc(-c2cnn3cc(-c4ccc(F)cc4)cnc23)cs1,inhibition,[5],15%
same,inhibition,[6],17%
same,fold change (FC),[7],0
same,fold change (FC),[8],0.45
same,fold change (FC),[9],0
